Assay results: ChEMBL document CHEMBL4373727, “Thienopyrimidinone Derivatives That Inhibit Bacterial tRNA (Guanine37-N1)-Methyltransferase (TrmD) by Restructuring the Active Site with a Tyrosine-Flipping Mechanism” (J Med Chem, 2019)
Activity calls are given as the source filed them. The rule behind the calls is not given here.

How the values were obtained:
[1] = system: Streptococcus pneumoniae; test: Antibacterial activity against Streptococcus pneumoniae ATCC 49619 at 100 uM incubated for 24 hrs; format: functional, organism-based
Method in brief: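 Single 100 μM screen in MH medium with 3% defibrinated sheep blood at 37 °C under 5% CO2, ~5×10^5 cells/mL, 24 h.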

[2] = system: Mycobacterium tuberculosis; test: Antibacterial activity against Mycobacterium tuberculosis ATCC 27294 at 100 uM incubated for 7 days; format: functional, organism-based
[3] = target: T1, tRNA (guanine-N(1)-)-methyltransferase (Pseudomonas aeruginosa (strain ATCC 15692 / DSM 22644 / CIP 104116 / JCM14847 / LMG 12228 / 1C / PRS 101 / PAO1)) (UniProt Q9HXQ1); test: Binding affinity to Pseudomonas aeruginosa tRNA (guanine(37)-N1)-methyltransferase (Leu5 to Asp25 residues) expressed in Escherichia coli BL21 (DE3) Rosetta T1R cells assessed as association rate constant by surface plasmon resonance assay
T1 sequence (whole entry): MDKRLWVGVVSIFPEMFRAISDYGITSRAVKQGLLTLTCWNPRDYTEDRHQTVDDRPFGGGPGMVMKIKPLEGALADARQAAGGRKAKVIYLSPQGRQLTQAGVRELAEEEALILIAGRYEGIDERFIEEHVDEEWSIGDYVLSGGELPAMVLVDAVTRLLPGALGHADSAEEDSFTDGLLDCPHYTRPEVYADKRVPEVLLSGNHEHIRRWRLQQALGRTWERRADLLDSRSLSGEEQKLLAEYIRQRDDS
Method in brief: (§1)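 SPR at 25 °C. His-tagged TrmD (50 μg/mL) captured on an anti-His antibody surface (about 2200 RU), with a blank reference cell. Buffer: 50 mM Tris-HCl pH 8, 150 mM NaCl, 1 mM MgCl2, 1 mM DTT, 0.05% Tween-20. Analyte in 2-fold dilutions, injected lowest to highest at 30 μL/min, 30 s contact, 240 s dissociation. KD from steady-state affinity fit.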

[4] = target: T2, tRNA (guanine-N(1)-)-methyltransferase (Pseudomonas aeruginosa (strain ATCC 15692 / DSM 22644 / CIP 104116 / JCM14847 / LMG 12228 / 1C / PRS 101 / PAO1), UniProt Q9HXQ1); test: (§2) Inhibition of Pseudomonas aeruginosa tRNA (guanine(37)-N1)-methyltransferase (Leu5 to Asp25 residues) expressed in Escherichia coli BL21 (DE3) Rosetta T1R cells assessed as reduction in S-adenosyl-L-homocysteine production preincubated for 15 mins followed by 1.5 uM of tRNALeu(CAG) substrate and SAM addition and measured after 45 mins by MTase-Glo assay
T2 sequence (Q9HXQ1 whole entry): T1 sequence (whole entry)
Method in brief: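 MTase-Glo luminescence assay. 8 nM TrmD preincubated 15 min at ambient temperature with serially diluted inhibitor (0–500 μM) in 50 mM Tris-HCl pH 8.0, 80 mM NaCl, 1 mM MgCl2, 0.5 mM DTT, 0.01% Triton X-100. Reaction with 2 μM SAM and tRNALeu(CAG), 45 min at 37 °C. Detection 30 min in the dark, SAH read against a standard curve. IC50 by nonlinear regression. Two independent experiments in duplicate.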

[5] = target: T2, tRNA (guanine-N(1)-)-methyltransferase; test: as §2, with “BL21 Rosetta” for “BL21”, “(DE3)” for “(DE3) Rosetta T1R cells”, “15” for “1.5”
Method in brief: (§3)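 tRNA competition: same MTase-Glo assay with 8 nM PaTrmD and 2 μM SAM, 15 min preincubation and 45 min reaction at 37 °C. tRNALeu(CAG) at 1.5, 4.5 or 15 μM. IC50 from dose–response curves, duplicate data points.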

[6] = target: T3, tRNA (guanine-N(1)-)-methyltransferase (Mycobacterium tuberculosis (strain ATCC 25618 / H37Rv)) (UniProt P9WFY7); test: Binding affinity to full length Mycobacterium tuberculosis tRNA (guanine(37)-N1)-methyltransferase expressed in Escherichia coli BL21 (DE3) assessed as association rate constant by surface plasmon resonance assay; method in brief: as §1
T3 sequence (whole entry): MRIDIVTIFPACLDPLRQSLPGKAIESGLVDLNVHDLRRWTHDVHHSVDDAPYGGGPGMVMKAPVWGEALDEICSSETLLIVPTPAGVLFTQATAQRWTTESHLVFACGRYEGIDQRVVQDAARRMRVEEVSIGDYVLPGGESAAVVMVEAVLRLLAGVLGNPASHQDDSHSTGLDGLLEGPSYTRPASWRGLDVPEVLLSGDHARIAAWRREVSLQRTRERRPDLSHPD

[7] = target: T4, tRNA (guanine-N(1)-)-methyltransferase (Staphylococcus aureus (strain NCTC 8325 / PS 47)) (UniProt Q2FZ43); test: Binding affinity to full length Staphylococcus aureus tRNA (guanine(37)-N1)-methyltransferase expressed in Escherichia coli BL21 (DE3) assessed as association rate constant by surface plasmon resonance assay; method in brief: as §1
T4 sequence (whole entry): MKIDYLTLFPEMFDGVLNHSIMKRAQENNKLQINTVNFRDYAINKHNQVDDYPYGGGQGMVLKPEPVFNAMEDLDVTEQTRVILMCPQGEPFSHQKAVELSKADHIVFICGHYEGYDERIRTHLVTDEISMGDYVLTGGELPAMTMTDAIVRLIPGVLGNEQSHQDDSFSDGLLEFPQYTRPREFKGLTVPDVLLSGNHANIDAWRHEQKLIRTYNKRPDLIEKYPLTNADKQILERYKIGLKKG

[8] = system: Enterococcus faecalis; test: Antibacterial activity against Enterococcus faecalis ATCC 51299 at 100 uM incubated for 24 hrs; format: functional, organism-based
Method in brief: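 Single-concentration screen in brain heart infusion broth. Log-phase cells at ~5×10^5 cells/mL were grown with 100 μM compound for 24 h at 37 °C. Growth was read as OD600 and expressed as a percentage of untreated wells. DMSO and blank controls were included.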

[9] = target: T2, tRNA (guanine-N(1)-)-methyltransferase; test: as §2, with “BL21 Rosetta” for “BL21”, “(DE3)” for “(DE3) Rosetta T1R cells”, “4.5” for “1.5”; method in brief: as §3
[10] = target: T5, tRNA (guanine-N(1)-)-methyltransferase (Staphylococcus aureus (strain NCTC 8325 / PS 47), UniProt Q2FZ43); test: Binding affinity to full length Staphylococcus aureus tRNA (guanine(37)-N1)-methyltransferase expressed in Escherichia coli BL21 (DE3) by surface plasmon resonance assay; method in brief: as §1
T5 sequence (Q2FZ43 whole entry): T4 sequence (whole entry)

[11] = target: T3, tRNA (guanine-N(1)-)-methyltransferase (Mycobacterium tuberculosis (strain ATCC 25618 / H37Rv)); test: Binding affinity to full length Mycobacterium tuberculosis tRNA (guanine(37)-N1)-methyltransferase expressed in Escherichia coli BL21 (DE3) assessed as dissociation rate constant by surface plasmon resonance assay; method in brief: as §1
[12] = target: T6, tRNA (guanine-N(1)-)-methyltransferase (Mycobacterium tuberculosis (strain ATCC 25618 / H37Rv), UniProt P9WFY7); test: Binding affinity to full length Mycobacterium tuberculosis tRNA (guanine(37)-N1)-methyltransferase expressed in Escherichia coli BL21 (DE3) by surface plasmon resonance assay; method in brief: as §1
T6 sequence (P9WFY7 whole entry): T3 sequence (whole entry)

SMILES | Activity [1] | Activity [2] | Ka [3] | IC50 [4] | IC50 [5] | Ka [6] | Ka [7] | Activity [8] | IC50 [9] | Kd [10] | Kdiss [11] | Kd [12]
NC1CCN(Cc2ccc(CNC(=O)c3csc4nc[nH]c(=O)c34)cc2)CC1 | inactive | inactive | 128000 M⁻¹ s⁻¹ | 0.18 µM | 0.84 µM | 20100 M⁻¹ s⁻¹ | 59900 M⁻¹ s⁻¹ | inactive | 0.33 µM | 27.5 µM | 0.209 s⁻¹ | 10.4 µM
CCCCCCCCNCc1ccc(CNC(=O)c2csc3nc[nH]c(=O)c23)cc1 | Active | Active | 1.35e+07 M⁻¹ s⁻¹ | 0.024 µM | 0.26 µM | 645000 M⁻¹ s⁻¹ | 2.94e+06 M⁻¹ s⁻¹ | Active | 0.06 µM | 3.1 µM | 0.12 s⁻¹ | 0.19 µM
